According to ChEMBL document CHEMBL4028857, “Anchimerically Activated ProTides as Inhibitors of Cap-Dependent Translation and Inducers of Chemosensitization in Mantle Cell Lymphoma” (J Med Chem, 2017):
Activity calls are given as the source filed them. The calls are words filed in the database; no cut-off is given here.

Columns and labels:
[1] = Half life in HEPES buffer at 80 uM at pH 2 by RP-HPLC analysis; assay type: physicochemical
In short: (§1)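 Compound at 80 µM in 20 mM HEPES (pH 7.2 or 2.0) incubated at 37 °C; aliquots analyzed by RP-HPLC at 0, 1, 4, 6, 12, 18 and 24 h to follow methylthioalkyl deprotection and derive half-life.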

[2] = Half life in HEPES buffer at 80 uM at pH 7.2 by RP-HPLC analysis; assay type: physicochemical; in short: as §1
Mino [3] = assay: Antiproliferative activity against human Mino cells at […] preincubated for 48 hrs followed by thymidine addition measure after 16 hrs by Thymidine incorporation assay; assay type: functional, cell-based
In short: (§2)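 MCL lines treated 48 h with compound re-added daily, alone or with co-drug (ibrutinib 25 µM where used), then thymidine added for a further 16 h; proliferation read as thymidine incorporation.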

Mino [4] = assay: Antiproliferative activity against human Mino cells at 25 uM preincubated for 48 hrs followed by thymidine addition measure after 16 hrs by Thymidine incorporation assay; assay type: functional, cell-based
In short: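 MCL cell lines exposed to ProTide 48 h with fresh compound added every day, then thymidine added for a further 16 h. Proliferation read as thymidine incorporation.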

[5] = target: Eukaryotic translation initiation factor 4E (Homo sapiens) (UniProt P06730); assay: Inhibition of eIF4E in human Mino cells assessed as down regulation of c-Myc protein expression at 10 to 25 uM after 48 hrs by Western blot analysis; assay type: cell-based
In short: (§3)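 MCL cell lines treated with ProTide 48 h. Lysates were protein-quantified, then immunoblotted.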

[6] = target: Eukaryotic translation initiation factor 4E-binding protein 1 (Homo sapiens) (UniProt Q13541); assay: Inhibition of 4EBP1 phosphorylation at Thr 37/46 residues in human Mino cells at 10 to 25 uM after 48 hrs by Western blot analysis; assay type: cell-based; in short: as §3
[7] = Cytotoxicity against human Mino cells assessed as reduction in cell survival at 25 uM after 48 hrs by Annexin V/propidium iodide based flow cytometric analysis
In short: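 MCL cell lines exposed to ProTide 48 h, re-dosed daily. Survival read by Annexin V/PI staining on flow cytometry.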

[8] = target: Eukaryotic translation initiation factor 4E-binding protein 1 (Homo sapiens) (UniProt Q13541); assay: Inhibition of 4EBP1 phosphorylation at Ser 65 residues in human Mino cells at 10 to 25 uM after 48 hrs by Western blot analysis; assay type: cell-based; in short: as §3
Mino [9] = assay: Antiproliferative activity against human Mino cells at 100 uM preincubated for 48 hrs followed by thymidine addition measure after 16 hrs by Thymidine incorporation assay; assay type: functional, cell-based; in short: as §2
[10] = AUC (0 to 8 hrs) in Sprague-Dawley rat plasma at 25 mg/kg, po by LC-MS/MS analysis; assay type: ADME, organism-based; parameters: time < 8 hr, dose 25 mg/kg, route oral
In short: (§4)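 Female Sprague-Dawley rats (250-274 g, n=3, catheterized femoral/jugular veins) dosed once p.o. by gavage (25 mg/kg) then, after a 3-day washout, i.v. (2.5 mg/kg). Formulation: 10 mg/mL in 0.5% aqueous CMC with 5% DMSO. Serial blood draws to 480 min into K2EDTA; plasma protein-precipitated with acetonitrile plus internal standards; LC-MS/MS (positive MRM); non-compartmental PK; %F from dose-normalized AUC per rat.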

[11] = target: T1, Adenosine 5'-monophosphoramidase HINT1 (Homo sapiens, UniProt P49773); assay: Prodrug activation in human GRANTA-519 cells assessed as Hint1 mediated 2-amino-7-(2-(4-chlorophenoxy)ethyl)-9-((2R,3R,4S,5R)-3,4-dihydroxy-5-(phosphonooxymethyl)tetrahydrofuran-2-yl)-6-oxo-6,9-dihydro-1H-purin-7-ium formation per 5 million cells at 150 uM after 12 hrs by LC-MS/MS analysis; assay type: cell-based
In short: (§5)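 Five million MCL cells in RPMI/10% FBS with penicillin, streptomycin and L-glutamine were exposed to compound (150 µM) for 12 h at 37 °C. Cells were washed in cold PBS, extracted in MeOH/NH4OAc (60:40) with 80 fmol internal standards, freeze-thawed three times, then filtered and dried. Residue was taken up in HEPES for LC-MS/MS, quantified against an internal-standard curve.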

[12] = Volume of distribution in Sprague-Dawley rat at 2.5 mg/kg, iv by LC-MS/MS analysis; assay type: ADME, organism-based; conditions: in vivo
In short: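 Female Sprague-Dawley rats (n=3, 250-274 g) with catheters; compound in 0.5% aqueous CMC with 5% DMSO given as a single i.v. injection, 2.5 mg/kg. Blood drawn at 0–480 min into K2EDTA tubes. Plasma precipitated with acetonitrile containing internal standards, then LC-MS/MS in positive MRM mode. Parameters from non-compartmental analysis.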

Plasma = assay: Prodrug activation in Sprague-Dawley rat plasma assessed as 2-amino-7-(2-(4-chlorophenoxy)ethyl)-9-((2R,3R,4S,5R)-3,4-dihydroxy-5-(phosphonooxymethyl)tetrahydrofuran-2-yl)-6-oxo-6,9-dihydro-1H-purin-7-ium level at 2.5 mg/kg, iv measured at 5 mins by LC-MS/MS analysis; assay type: organism-based; conditions: in vivo; in short: as §4
[13] = Drug uptake in human Mino cells assessed per 5 million cells at 150 uM after 12 hrs by LC-MS/MS analysis; assay type: ADME, cell-based; in short: as §5
[14] = target: T1, Adenosine 5'-monophosphoramidase HINT1; assay: Prodrug activation in human Z138 cells assessed as Hint1 mediated 2-amino-7-(2-(4-chlorophenoxy)ethyl)-9-((2R,3R,4S,5R)-3,4-dihydroxy-5-(phosphonooxymethyl)tetrahydrofuran-2-yl)-6-oxo-6,9-dihydro-1H-purin-7-ium formation per 5 million cells at 150 uM after 12 hrs by LC-MS/MS analysis; assay type: cell-based
In short: (§6)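 Mantle cell lymphoma cells (five million) grown in RPMI with 10% FBS, penicillin/streptomycin and L-glutamine at 37 °C, 5% CO2, then exposed to 150 µM compound for 12 h at 37 °C. Washed with ice-cold PBS, pellet extracted in MeOH/NH4OAc (60:40) with 80 fmol internal standards, three liquid-N2 freeze–thaw cycles, filtered, dried, redissolved in 20 mM HEPES pH 7.2. Analysed by LC-MS/MS against a standard curve.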

[15] = Clearance in Sprague-Dawley rat at 2.5 mg/kg, iv by LC-MS/MS analysis; assay type: ADME, organism-based; conditions: Sprague-Dawley, in vivo; in short: as §4
[16] = Half life in Sprague-Dawley rat at 2.5 mg/kg, iv by LC-MS/MS analysis; assay type: ADME, organism-based; conditions: in vivo; in short: as §4
[17] = AUC (0 to 8 hrs) in Sprague-Dawley rat plasma at 2.5 mg/kg, iv by LC-MS/MS analysis; assay type: ADME, organism-based; parameters: time < 8 hr, dose 2.5 mg/kg, route intravenous; in short: as §4
Rattus norvegicus = assay: AUC (0 to 8 hrs) in Sprague-Dawley rat plasma assessed as 2-amino-7-(2-(4-chlorophenoxy)ethyl)-9-((2R,3R,4S,5R)-3,4-dihydroxy-5-(phosphonooxymethyl)tetrahydrofuran-2-yl)-6-oxo-6,9-dihydro-1H-purin-7-ium at 2.5 mg/kg, iv by LC-MS/MS analysis; assay type: ADME, organism-based; parameters: time < 8 hr, dose 2.5 mg/kg, route intravenous; conditions: in vivo; in short: as §4
Z-138 = assay: Drug uptake in human Z138 cells assessed per 5 million cells at 150 uM after 12 hrs by LC-MS/MS analysis; assay type: ADME, cell-based; conditions: z-138, 12 h; in short: as §5
[18] = Oral bioavailability in Sprague-Dawley rat at 25 mg/kg by LC-MS/MS analysis; assay type: ADME, organism-based; conditions: in vivo; in short: as §4
Granta-519 = assay: Drug uptake in human GRANTA-519 cells assessed per 5 million cells at 150 uM after 12 hrs by LC-MS/MS analysis; assay type: ADME, cell-based; conditions: granta-519, 12 h; in short: as §5
[19] = target: T1, Adenosine 5'-monophosphoramidase HINT1; assay: Prodrug activation in human Mino cells assessed as Hint1 mediated 2-amino-7-(2-(4-chlorophenoxy)ethyl)-9-((2R,3R,4S,5R)-3,4-dihydroxy-5-(phosphonooxymethyl)tetrahydrofuran-2-yl)-6-oxo-6,9-dihydro-1H-purin-7-ium formation per 5 million cells at 150 uM after 12 hrs by LC-MS/MS analysis; assay type: cell-based; in short: as §6

T1 sequence (P49773 whole entry): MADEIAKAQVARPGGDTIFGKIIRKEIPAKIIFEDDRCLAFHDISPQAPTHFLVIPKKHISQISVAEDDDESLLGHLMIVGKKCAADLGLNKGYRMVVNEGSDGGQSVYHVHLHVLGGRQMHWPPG
Chain of Eukaryotic translation initiation factor 4E-binding protein 1 (Homo sapiens) (Q13541 whole entry): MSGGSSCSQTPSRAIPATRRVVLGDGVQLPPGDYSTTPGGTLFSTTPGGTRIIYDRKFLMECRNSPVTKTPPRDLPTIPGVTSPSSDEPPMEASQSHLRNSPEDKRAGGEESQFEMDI
Chain of Eukaryotic translation initiation factor 4E (Homo sapiens) (P06730 whole entry): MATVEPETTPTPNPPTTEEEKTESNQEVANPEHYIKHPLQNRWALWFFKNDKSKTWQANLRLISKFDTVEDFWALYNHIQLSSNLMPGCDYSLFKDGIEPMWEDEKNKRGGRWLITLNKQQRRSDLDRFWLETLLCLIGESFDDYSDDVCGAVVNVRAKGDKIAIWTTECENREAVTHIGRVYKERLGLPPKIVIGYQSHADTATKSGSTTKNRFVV

**Q.** Which results are given for `CSCCCCOP(=O)(NCCc1c[nH]c2ccccc12)OC[C@H]1O[C@@H](n2c[n+](CCOc3ccc(Cl)cc3)c3c(=O)[nH]c(N)nc32)[C@H](O)[C@@H]1O` (some centres undefined)?
**A.** half-life at 80 µM [1]: 13 h; half-life at 80 µM [2]: 10.4 h

**Q.** For `COc1cccc2c1C(=O)c1c(O)c3c(c(O)c1C2=O)C[C@@](O)(C(=O)CO)C[C@@H]3O[C@H]1C[C@H](N)[C@H](O)[C@H](C)O1`, which Activity (Mino [3]) is on record?
**A.** inactive

**Q.** With `C=CC(=O)N1CCC[C@@H](n2nc(-c3ccc(Oc4ccccc4)cc3)c3c(N)ncnc32)C1` [IBRUTINIB] as the molecule, how does the Activity (Mino [4]) read?
**A.** inactive

**Q.** And the inhibition [5]?
**A.** Active

**Q.** What about the inhibition [6] of the same molecule?
**A.** inactive

**Q.** What about the Activity [7] of the same molecule?
**A.** Non-Toxic

**Q.** What about the inhibition [8] of the same molecule?
**A.** Active

**Q.** For `CSCCCOP(=O)(NCCc1c[nH]c2ccccc12)OC[C@H]1O[C@@H](n2c[n+](CCOc3ccc(Cl)cc3)c3c(=O)[nH]c(N)nc32)[C@H](O)[C@@H]1O` (some centres undefined), which half-life at 80 µM [2] is on record?
**A.** > 60 h

**Q.** For `C[C@@H]1C[C@H]2[C@@H]3CCC4=CC(=O)C=C[C@]4(C)[C@@]3(F)[C@@H](O)C[C@]2(C)[C@@]1(O)C(=O)CO`, which Activity (Mino [9]) is on record?
**A.** Active

**Q.** Which AUC(0-t) at 8 h [10] does the source give for `Nc1nc2c(c(=O)[nH]1)[n+](CCOc1ccc(Cl)cc1)cn2[C@@H]1O[C@H](COP(=O)(O)NCCc2c[nH]c3ccccc23)[C@@H](O)[C@H]1O` here?
**A.** 31.7 ng·h/mL

**Q.** What about the Drug metabolism [11] of the same molecule?
**A.** 5.23 pmol

**Q.** What about the Vd [12] of the same molecule?
**A.** 70 L/kg

**Q.** And the Drug metabolism (Plasma)?
**A.** 583 ng/mL

**Q.** What about the Drug uptake [13] of the same molecule?
**A.** 0.59 pmol

**Q.** And the Drug metabolism [14]?
**A.** 0.523 pmol

**Q.** And the clearance [15]?
**A.** 300 mL/min/kg

**Q.** And the half-life [16]?
**A.** 2.72 h

**Q.** And the AUC(0-t) at 8 h [17]?
**A.** 147 ng·h/mL

**Q.** What about the AUC (Rattus norvegicus) of the same molecule?
**A.** 13.1 µg·min/mL

**Q.** What about the Drug uptake (Z-138) of the same molecule?
**A.** 0.163 pmol

**Q.** And the bioavailability [18]?
**A.** < 1%

**Q.** What about the Drug uptake (Granta-519) of the same molecule?
**A.** 1.52 pmol

**Q.** What about the Drug metabolism [19] of the same molecule?
**A.** 7.49 pmol
